Bioassay records: PubChem, several laboratories
Most compounds without a hit are left out; they make up all but 0.85% or so of the library.
zfTRPN1 agonist – zebrafish TRPN1 (NompC) channel agonism; HEK293 zebrafish TRPN1-YFP, Fluo-8 calcium fluorescence; 100% = response to 87 µM carbachol; activation, % at 3 µM; actives 0.18% (n = 220,000); AID 1424;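 active = activation above its plate's cutoff, the mean activation of test wells on that plate plus 3 SD, cut at about 19% in these data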;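 also: 0% = DMSO alone and 100% = 87 µM carbachol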
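Material – zebrafish TRPN1-YFP in HEK293 cells · Doses – 3 µM single point · Schedule – dye 1 h 37 °C plus 30 min RT · Signal – Fluo-8 calcium fluorescence, excitation 470-495 nm, emission 515-575 nm · Read-out – % activation versus carbachol response · Control set – carbachol high, DMSO low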
TRPML3 ag – human mucolipin-3 channel agonism; Q8TDD5; HEK293 TRPML3-YFP, Fluo-8 calcium fluorescence; 100% = the carbachol control signal; activation, % at 3 µM; AID 1448; actives 0.29% (n = 220,000);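 active = activation above its plate's cutoff, the mean activation of the plate's test wells plus 3 SD, cut at about 12% in these data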;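 also: 0% = DMSO only wells and 100% = carbachol wells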
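Test system: TRPML3-YFP stable HEK293 cells. Doses: single point at 3 µM. Incubation: dye loading 1 h 37 °C then 30 min ambient, 125 s read. Signal: Fluo-8 calcium dye fluorescence, ex 470-495, em 515-575 nm. Measure: percent activation from peak-to-basal fluorescence ratio, scaled between DMSO and carbachol.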
OXTR potentiator – potentiates the human oxytocin receptor response | actives 0.061% (n = 320,000) | activation, % at 3 µM | P30559 | CHO-OTR cells, Fluo-8 calcium fluorescence, potentiator mode; 0% = oxytocin EC15, 100% = EC100 | AID 2445;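 active = activation above that plate's cutoff, the mean activation of tested compounds plus 3 SD, cut at about 6.6% in these data, passing the limit was not always enough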;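 also: 100% uses oxytocin at 75 nM as the full agonist control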
Target sequence (P30559 whole entry, looked up): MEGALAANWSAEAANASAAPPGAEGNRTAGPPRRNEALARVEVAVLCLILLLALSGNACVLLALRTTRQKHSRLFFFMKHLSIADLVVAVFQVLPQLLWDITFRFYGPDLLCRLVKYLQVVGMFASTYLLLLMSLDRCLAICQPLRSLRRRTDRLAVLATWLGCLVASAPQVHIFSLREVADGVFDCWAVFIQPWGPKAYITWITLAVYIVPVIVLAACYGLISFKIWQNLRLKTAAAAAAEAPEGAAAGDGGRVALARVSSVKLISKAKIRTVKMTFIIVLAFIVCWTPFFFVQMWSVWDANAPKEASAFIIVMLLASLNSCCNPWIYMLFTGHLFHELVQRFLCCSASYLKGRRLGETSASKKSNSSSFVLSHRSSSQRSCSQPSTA
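System: human OTR in CHO cells; Also added: sub-maximal oxytocin, roughly EC15; Timing: compound 6 min at room temperature before oxytocin, 100 s read; Technique: Fluo-8 intracellular calcium fluorescence, ex 470-495, em 515-575 nm; Controls: oxytocin EC15 low and EC100 high; Replication: singlicate.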
CRFR2-BP ag – CRF-BP/CRF-R2 complex agonism; HEK293 CRF-R2/CRF-BP, calcium dye fluorescence (FLIPR); percent of saturating CRF peptide response; activation, % at 13.2 µM; actives 0.46% (n = 350,000); AID 588473;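 active = activation of at least 50%, plus an integration ratio under a set limit after plate pattern correction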;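 also: plate controls were neutral control wells without compound for no effect and CRF at EC100 for full effect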
V1aR counter – V1a receptor agonism, counter-screen for OXTR agonists | actives 0.25% (n = 320,000) | activation, % at 3 µM | P37288 | CHO-V1R cells, Fluo-8 calcium fluorescence, agonist mode; 0% DMSO, 100% 3 nM vasopressin;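 active = activation above the mean activation of all tested compounds plus 3 SD, per screening run, cut at about 20% in these data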;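 also: signal is peak over basal fluorescence ratio across a 100 second FLIPR read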
OXTR ag – human OXTR agonism; activation, % at 3 µM; actives 0.32% (n = 320,000); CHO-OTR cells, Fluo-8 calcium fluorescence; normalized: DMSO 0%, oxytocin 100%; P30559;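 active = activation above the mean of all tested compounds plus 3 SD, cutoff set per screening run, cut at about 20% in these data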;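 also: peak over basal fluorescence ratio from a 100 s FLIPR kinetic read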
Numbers without * were called inactive; · = no result given.

SMILES	zfTRPN1 agonist	TRPML3 ag	OXTR potentiator	CRFR2-BP ag	V1aR counter	OXTR ag
O=c1c2cc(Br)ccc2nc(-c2cccc(C(F)(F)F)c2)n1O	-0.6	0.2	-21.6	148.4*	61.0*	54.2*
COc1ccccc1CNC(=O)CCCNC(=O)Cn1cnc2sc(C)c(C)c2c1=O	·	·	5.9	1.8	0.0	-1.4
CN1C/C(=C\c2ccc(N3CCOCC3)cc2)C(=O)/C(=C/c2ccc(N3CCOCC3)cc2)C1	10.4	6.9	-8.3	65.5*	15.9	7.1
O=C(NNC(=S)NC(=O)c1ccc(Br)cc1)c1ccc([N+](=O)[O-])cc1	·	·	-26.3	94.6*	62.5*	64.2*
CC(C)N(CCn1c(=S)[nH]c2ccccc2c1=O)C(C)C	0.2	1.1	-4.1	50.3*	-0.7	-0.3
Cc1cc(/C=C2\C(=N)N3N=C(C(C)C)SC3=NC2=O)c(C)n1-c1ccccc1	-0.6	0.5	-13.6	8.9	0.6	-0.6
CC(C)N1CC=C2C(C#N)=C(N)C(C#N)(C#N)[C@H](c3ccoc3)[C@H]2C1	2.5	2.2	-3.7	·	5.4	2.6
Nc1nc(NCc2ccccc2)nc(Nc2cccc(F)c2)c1[N+](=O)[O-]	-0.1	-0.3	-2.9	-0.6	2.7	0.5
COc1ccc(C2C=C(c3ccccc3)Nc3ncnn32)cc1 (configuration not stated)	-0.4	-0.1	0.5	1.3	-1.0	-1.5
CN1C(=O)/C(=C\c2ccc(N(C)C)cc2)OC1=S	·	·	·	210.9*	·	·
CCOc1ccc(NS(=O)(=O)c2ccc(C(=O)N(C)CC(=O)Nc3ccc(OC)cc3)cc2)cc1	·	·	-7.7	-0.4	0.0	1.1
COc1ccc(C(=O)Cn2cnc3ccccc3c2=O)c(OC)c1	·	·	·	54.1*	·	·
O=C(CCC1CCCC1)c1c(O)c2ccccc2oc1=O	0.8	1.2	-5.2	88.9*	0.4	-0.8
O=C(NC(=S)NC1CCSC1=O)c1ccc([N+](=O)[O-])cc1 (configuration not stated)	·	·	-10.9	·	0.9	0.9
COc1ccc(NC(=O)/C(Cl)=C(/Cl)S(=O)Cc2ccc(Cl)cc2)cn1 (configuration not stated)	4.8	1.9	·	88.3*	·	·
O=C(N/N=C/c1cc([N+](=O)[O-])ccc1O)c1cccc2ccccc12	·	·	-6.4	·	1.9	-0.8
Cc1cc(C)nc(Nc2cccc(Cl)c2)n1	·	·	·	-1.2	·	·
CSc1ncccc1C(=O)Nc1ccc(OC(F)(F)F)cc1	-0.2	0.9	-5.2	1.1	2.5	2.0
COc1ccc(C2=CC(c3ccco3)n3ncnc3N2)cc1 (configuration not stated)	0.6	1.1	·	170.1*	·	·
CC(=O)N/N=C/c1cc(C(C)(C)C)cc(/C=N/NC(C)=O)c1O	3.9	0.9	-12.0	76.9*	2.8	-0.3
CCn1c(SCCN2CCCCC2)nc2c1c(=O)n(C)c(=O)n2C	·	·	·	0.2	·	·
COc1cccc(-c2c(C(=O)N/N=C(\C)c3cccs3)nnn2-c2nonc2N)c1	·	·	-7.4	41.3	59.9*	44.3*
COc1cccc(/C=N/N2C(=O)CSC2=S)c1O	-0.3	0.6	-2.7	0.3	3.0	1.0
O=C(Nc1cccc(Cl)c1)Nc1csc([N+](=O)[O-])c1	19.0*	11.6*	-7.7	25.3	7.8	16.6
CCOc1ccc(-c2c(C(=O)N/N=C(\C)c3ccccc3OC)nnn2-c2nonc2N)cc1	·	·	-19.2	0.2	0.1	-1.3
SMILES	zfTRPN1 agonist	TRPML3 ag	OXTR potentiator	CRFR2-BP ag	V1aR counter	OXTR ag
O=C(Nc1ccccc1Cc1ccccc1)c1ccccc1NS(=O)(=O)c1ccc(Cl)s1	18.9*	5.1	-13.5	35.0	11.0	13.7
COc1ccc(CNc2nc3ccccc3n2CCN2CCCCC2)cc1	-1.2	0.2	-4.4	-1.8	-0.5	-1.1
CCOC(=O)/C(C#N)=C(C)/C=C1\Sc2ccccc2N1CC	1.7	-0.1	-8.2	121.7*	3.0	-0.7
O=C1/C(=C/c2cccs2)CCC/C1=C\c1cccs1	·	·	-2.7	7.5	2.1	0.0
[O-][n+]1c2c(c3c4non(O)c4ccc31)CCCC2	4.1	0.3	-13.8	84.6*	7.7	13.4
CC1=C/C(=N\OS(=O)(=O)c2ccccc2)C(C(C)C)=CC1=O	2.7	35.3*	-5.2	40.9	-0.8	-1.9
CC(Sc1nnc(CN2CCCC2)n1Cc1ccccc1)C(=O)Nc1ccc(F)c(F)c1F (configuration not stated)	·	·	·	5.0	·	·
c1ccc(CNc2nc(NCc3ccccc3)c3ccccc3n2)cc1	16.1	7.4	-18.9	27.3	21.4*	28.3*
CCCCCCn1c(=O)n2n(c1=O)[C@@H]1CN(S(=O)(=O)c3ccc(C)cc3)C[C@]1(O)[C@@H](OC(=O)NC1CCCC1)C2	·	·	·	3.4	·	·
O=C(Nc1ccc(C(=O)NCCCN2CCN(c3ccc(F)cc3)CC2)cc1)C1=CSCCO1	·	·	-14.7	62.0*	25.7*	29.3*
Cc1cc(C)cc(-n2c(C)cc(/C=C3\C(=N)N4N=C(CC(C)C)SC4=NC3=O)c2C)c1	1.8	1.0	-1.6	60.0*	-0.1	-0.9
O=[N+]([O-])c1ccc(N=Nc2c(Cl)cc(O)cc2Cl)cc1	19.7*	16.2*	-9.4	31.1	12.7	17.6
CCCCCCCCCCCC1=C(O)C(=O)C=C(O)C1=O	·	·	-3.3	62.4*	0.2	0.4
CCCCn1c(N)c(N(CC(C)C)C(=O)Cc2ccc(S(=O)(=O)N3CCOCC3)s2)c(=O)[nH]c1=O	·	·	·	54.3*	·	·
CC1CNC(=S)N(c2ccccc2)C1=O (configuration not stated)	·	·	·	1.4	·	·
CC(Oc1ccc(Br)cc1)C(=O)Nc1cc(Cl)ccc1N1CCN(C)CC1 (configuration not stated)	·	·	-4.8	0.0	-0.9	-1.6
O=C(C[C@H]1C/C=C\CC[C@H](Cc2ccc(F)cc2)C(=O)O[C@@H](c2ccccc2)CNC1=O)N[C@@H](CO)Cc1ccccc1	·	·	-2.6	18.7	2.4	3.1
O=C(C[C@H]1C/C=C\CC[C@H](Cc2ccc(F)cc2)C(=O)O[C@@H](c2ccccc2)CNC1=O)N[C@H](CO)Cc1ccccc1	·	·	-8.8	7.7	51.9*	33.3*
CSc1nc(=S)n(-c2ccc([N+](=O)[O-])cc2)c(C)c1C(C)=O	·	·	-9.1	-0.6	0.0	-0.2
CCCC1=NN2C(=N)/C(=C\c3cc(C)n(-c4cc(C)cc(C)c4)c3C)C(=O)N=C2S1	-0.3	0.5	-10.6	51.0*	8.8	9.3
COc1cc(N=c2ssnc2Cl)cc(OC)c1	0.0	-0.3	-3.0	4.1	0.2	0.0
